In ChEMBL document CHEMBL5724801, “EUbOPEN Chemogenomics Library - Multiplex” (2024):
Values joined by “and” are separate entries in the source; they are usually repeats but may differ in a detail not shown here. Identical values can stand only once.

Tested on: HEK-293T
Experiment: Multiplex assay against HEK293T
Format: toxicity, cell-based
Details: human
Summary of the method: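 Four dyes were applied at seeding to live cells: Hoechst33342, BioTracker Green Microtubule Cytoskeleton Dye, MitoTracker Red and Annexin V Alexa Fluor 680. Imaging after compound addition used a CQ1 microscope at 37°C and 5% CO2. CellPathfinder machine-learning gating then sorted cells into Hoechst high-intensity objects or normal cells, normal cells into healthy, pyknosed or fragmented nuclei, and pyknosed cells into mitotic or apoptotic, with tubulin, mitochondrial-mass and membrane-permeability phenotypes given as per cents of healthy-nucleus cells.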

[1] = 12 h, 1 µM, compound concentration 1 uM
[2] = 12 h, 10 µM, compound concentration 10 uM
[3] = 24 h, 1 µM, compound concentration 1 uM
[4] = 24 h, 10 µM, compound concentration 10 uM
[5] = 48 h, 1 µM, compound concentration 1 uM
[6] = 48 h, 10 µM, compound concentration 10 uM

SMILES: c1cc(OCCCN2CCCCC2)ccc1CN1CCCCC1 [JNJ-5207852]
- Population Apoptotic (%) [1]: 36% and 47%
- Population Fragmented Nuclei (%) [1]: 6% and 10%
- Population Healthy Nuclei (%) [1]: 84% and 75%
- Population Hoechst High Intensity Objects (%) [1]: 5%
- Population Membrane Permeable-Phenotype (%) [1]: 0%
- Population Mitochondria Different-Phenotype (%) [1]: 36% and 53%
- Population Mitotic Cells (%) [1]: 63% and 52%
- Population Normal (%) [1]: 94%
- Population Pyknosed Nuclei (%) [1]: 8% and 13%
- Population Tubulin-Different-Phenotype (%) [1]: 21% and 17%
- Total Cell Count [1]: 577 and 310
- Population Apoptotic (%) [2]: 40% and 66%
- Population Fragmented Nuclei (%) [2]: 7%
- Population Healthy Nuclei (%) [2]: 75% and 67%
- Population Hoechst High Intensity Objects (%) [2]: 7% and 11%
- Population Membrane Permeable-Phenotype (%) [2]: 0% and 1%
- Population Mitochondria Different-Phenotype (%) [2]: 63% and 69%
- Population Mitotic Cells (%) [2]: 59% and 33%
- Population Normal (%) [2]: 92% and 88%
- Population Pyknosed Nuclei (%) [2]: 17% and 24%
- Population Tubulin-Different-Phenotype (%) [2]: 52% and 41%
- Total Cell Count [2]: 328 and 259
- Population Apoptotic (%) [3]: 25% and 41%
- Population Fragmented Nuclei (%) [3]: 6% and 11%
- Population Healthy Nuclei (%) [3]: 82% and 79%
- Population Hoechst High Intensity Objects (%) [3]: 5% and 3%
- Population Membrane Permeable-Phenotype (%) [3]: 1% and 0%
- Population Mitochondria Different-Phenotype (%) [3]: 20% and 30%
- Population Mitotic Cells (%) [3]: 74% and 58%
- Population Normal (%) [3]: 94% and 96%
- Population Pyknosed Nuclei (%) [3]: 11% and 9%
- Population Tubulin-Different-Phenotype (%) [3]: 15% and 12%
- Total Cell Count [3]: 710 and 447
- Population Apoptotic (%) [4]: 47% and 65%
- Population Fragmented Nuclei (%) [4]: 9% and 8%
- Population Healthy Nuclei (%) [4]: 77% and 79%
- Population Hoechst High Intensity Objects (%) [4]: 6% and 5%
- Population Membrane Permeable-Phenotype (%) [4]: 1% and 2%
- Population Mitochondria Different-Phenotype (%) [4]: 47% and 50%
- Population Mitotic Cells (%) [4]: 52% and 34%
- Population Normal (%) [4]: 93% and 94%
- Population Pyknosed Nuclei (%) [4]: 13% and 11%
- Population Tubulin-Different-Phenotype (%) [4]: 44% and 35%
- Total Cell Count [4]: 414 and 322
- Population Apoptotic (%) [5]: 17% and 23%
- Population Fragmented Nuclei (%) [5]: 14% and 11%
- Population Healthy Nuclei (%) [5]: 80% and 83%
- Population Hoechst High Intensity Objects (%) [5]: 2% and 1%
- Population Membrane Permeable-Phenotype (%) [5]: 1%
- Population Mitochondria Different-Phenotype (%) [5]: 12% and 17%
- Population Mitotic Cells (%) [5]: 82% and 76%
- Population Normal (%) [5]: 97% and 98%
- Population Pyknosed Nuclei (%) [5]: 5% and 4%
- Population Tubulin-Different-Phenotype (%) [5]: 11% and 9%
- Total Cell Count [5]: 1128 and 746
- Population Apoptotic (%) [6]: 34% and 52%
- Population Fragmented Nuclei (%) [6]: 13%
- Population Healthy Nuclei (%) [6]: 77% and 75%
- Population Hoechst High Intensity Objects (%) [6]: 8% and 9%
- Population Membrane Permeable-Phenotype (%) [6]: 1%
- Population Mitochondria Different-Phenotype (%) [6]: 29% and 38%
- Population Mitotic Cells (%) [6]: 65% and 47%
- Population Normal (%) [6]: 91% and 90%
- Population Pyknosed Nuclei (%) [6]: 8% and 10%
- Population Tubulin-Different-Phenotype (%) [6]: 28% and 30%
- Total Cell Count [6]: 619 and 424

SMILES: CN(C)Cc1cccc(NC(=C2C(=O)Nc3cc(C(=O)N(C)C)ccc32)c2ccccc2)c1
- Population Apoptotic (%) [1]: 14.71% and 13.93%
- Population Hoechst High Intensity Objects (%) [1]: 0%
- Population Membrane Permeable-Phenotype (%) [1]: 2.97% and 0%
- Population Mitochondria Different-Phenotype (%) [1]: 27.72% and 21.05%
- Population Mitotic Cells (%) [1]: 85.29% and 86.07%
- Population Normal (%) [1]: 100%
- Population Pyknosed Nuclei (%) [1]: 32.08% and 85.31%
- Total Cell Count [1]: 424 and 143
- Population Apoptotic (%) [2]: 28.57% and 37.07%
- Population Fragmented Nuclei (%) [2]: 3.59% and 6.21%
- Population Hoechst High Intensity Objects (%) [2]: 0.65% and 0%
- Population Membrane Permeable-Phenotype (%) [2]: 0.65% and 0%
- Population Mitochondria Different-Phenotype (%) [2]: 22.58% and 0%
- Population Mitotic Cells (%) [2]: 71.43% and 62.93%
- Population Normal (%) [2]: 99.35% and 100%
- Population Pyknosed Nuclei (%) [2]: 45.75% and 80%
- Population Tubulin-Different-Phenotype (%) [2]: 30.97% and 70%
- Total Cell Count [2]: 308 and 145
- Population Apoptotic (%) [3]: 14.29% and 19.69%
- Population Healthy Nuclei (%) [3]: 68.64% and 31.44%
- Population Hoechst High Intensity Objects (%) [3]: 0% and 1.52%
- Population Membrane Permeable-Phenotype (%) [3]: 1.78% and 1.64%
- Population Mitochondria Different-Phenotype (%) [3]: 11.17% and 11.48%
- Population Mitotic Cells (%) [3]: 85.71% and 80.31%
- Population Normal (%) [3]: 100% and 98.48%
- Population Tubulin-Different-Phenotype (%) [3]: 15.48% and 9.84%
- Total Cell Count [3]: 574 and 197
- Population Apoptotic (%) [4]: 47.22% and 65.45%
- Population Fragmented Nuclei (%) [4]: 1.9% and 4%
- Population Hoechst High Intensity Objects (%) [4]: 0%
- Population Membrane Permeable-Phenotype (%) [4]: 1.58% and 2.94%
- Population Mitochondria Different-Phenotype (%) [4]: 28.85% and 52.94%
- Population Mitotic Cells (%) [4]: 52.78% and 34.55%
- Population Normal (%) [4]: 100%
- Population Pyknosed Nuclei (%) [4]: 29.35% and 73.33%
- Population Tubulin-Different-Phenotype (%) [4]: 57.71% and 41.18%
- Total Cell Count [4]: 368 and 150
- Population Fragmented Nuclei (%) [5]: 9.11% and 4.39%
- Population Healthy Nuclei (%) [5]: 81.42% and 58.77%
- Population Hoechst High Intensity Objects (%) [5]: 0.09% and 1.3%
- Population Membrane Permeable-Phenotype (%) [5]: 9.75% and 2.24%
- Population Mitochondria Different-Phenotype (%) [5]: 13.07% and 33.58%
- Population Mitotic Cells (%) [5]: 98.1% and 79.76%
- Population Normal (%) [5]: 99.91% and 98.7%
- Population Apoptotic (%) [6]: 35.58% and 37.33%
- Population Fragmented Nuclei (%) [6]: 1.61% and 2.67%
- Population Healthy Nuclei (%) [6]: 79.82% and 47.33%
- Population Hoechst High Intensity Objects (%) [6]: 0%
- Population Membrane Permeable-Phenotype (%) [6]: 2.91% and 2.82%
- Population Mitochondria Different-Phenotype (%) [6]: 76.06% and 67.61%
- Population Mitotic Cells (%) [6]: 64.42% and 62.67%
- Population Normal (%) [6]: 100%
- Population Pyknosed Nuclei (%) [6]: 18.57% and 50%

SMILES: COc1ccc2[nH]c(I)c(CCNC(C)=O)c2c1 [IODOMELATONIN]
- Population Apoptotic (%) [1]: 42% and 59%
- Population Fragmented Nuclei (%) [1]: 4% and 5%
- Population Healthy Nuclei (%) [1]: 80% and 84%
- Population Hoechst High Intensity Objects (%) [1]: 5% and 7%
- Population Membrane Permeable-Phenotype (%) [1]: 1% and 0%
- Population Mitochondria Different-Phenotype (%) [1]: 43% and 64%
- Population Mitotic Cells (%) [1]: 57% and 40%
- Population Normal (%) [1]: 94% and 92%
- Population Pyknosed Nuclei (%) [1]: 14% and 10%
- Population Tubulin-Different-Phenotype (%) [1]: 35% and 32%
- Total Cell Count [1]: 388 and 400
- Population Apoptotic (%) [2]: 38% and 46%
- Population Fragmented Nuclei (%) [2]: 11% and 8%
- Population Healthy Nuclei (%) [2]: 77%
- Population Hoechst High Intensity Objects (%) [2]: 8% and 12%
- Population Membrane Permeable-Phenotype (%) [2]: 0%
- Population Mitochondria Different-Phenotype (%) [2]: 52% and 62%
- Population Mitotic Cells (%) [2]: 61% and 53%
- Population Normal (%) [2]: 91% and 87%
- Population Pyknosed Nuclei (%) [2]: 10% and 14%
- Population Tubulin-Different-Phenotype (%) [2]: 29% and 25%
- Total Cell Count [2]: 445 and 316
- Population Apoptotic (%) [3]: 38% and 44%
- Population Fragmented Nuclei (%) [3]: 8% and 9%
- Population Healthy Nuclei (%) [3]: 80% and 78%
- Population Hoechst High Intensity Objects (%) [3]: 3% and 8%
- Population Membrane Permeable-Phenotype (%) [3]: 1% and 0%
- Population Mitochondria Different-Phenotype (%) [3]: 24% and 37%
- Population Mitotic Cells (%) [3]: 61% and 55%
- Population Normal (%) [3]: 96% and 91%
- Population Pyknosed Nuclei (%) [3]: 11%
- Population Tubulin-Different-Phenotype (%) [3]: 23% and 14%
- Total Cell Count [3]: 511 and 497
- Population Apoptotic (%) [4]: 32% and 40%
- Population Fragmented Nuclei (%) [4]: 11% and 5%
- Population Healthy Nuclei (%) [4]: 77% and 81%
- Population Hoechst High Intensity Objects (%) [4]: 5% and 9%
- Population Membrane Permeable-Phenotype (%) [4]: 1% and 0%
- Population Mitochondria Different-Phenotype (%) [4]: 31% and 48%
- Population Mitotic Cells (%) [4]: 67% and 59%
- Population Normal (%) [4]: 94% and 90%
- Population Pyknosed Nuclei (%) [4]: 10% and 12%
- Population Tubulin-Different-Phenotype (%) [4]: 25% and 21%
- Total Cell Count [4]: 568 and 360
- Population Apoptotic (%) [5]: 26% and 31%
- Population Fragmented Nuclei (%) [5]: 12%
- Population Healthy Nuclei (%) [5]: 79%
- Population Hoechst High Intensity Objects (%) [5]: 4% and 5%
- Population Membrane Permeable-Phenotype (%) [5]: 1%
- Population Mitochondria Different-Phenotype (%) [5]: 19% and 22%
- Population Mitotic Cells (%) [5]: 73% and 68%
- Population Normal (%) [5]: 95% and 94%
- Population Pyknosed Nuclei (%) [5]: 7% and 8%
- Population Tubulin-Different-Phenotype (%) [5]: 16% and 14%
- Total Cell Count [5]: 770 and 622
- Population Apoptotic (%) [6]: 23% and 25%
- Population Fragmented Nuclei (%) [6]: 16% and 15%
- Population Healthy Nuclei (%) [6]: 77% and 75%
- Population Hoechst High Intensity Objects (%) [6]: 1% and 2%
- Population Membrane Permeable-Phenotype (%) [6]: 1% and 0%
- Population Mitochondria Different-Phenotype (%) [6]: 16% and 24%
- Population Mitotic Cells (%) [6]: 76% and 74%
- Population Normal (%) [6]: 98% and 97%
- Population Pyknosed Nuclei (%) [6]: 5% and 9%
- Population Tubulin-Different-Phenotype (%) [6]: 11% and 16%
- Total Cell Count [6]: 860 and 613
